# Bioassay records: PubChem BioAssay, Johns Hopkins Ion Channel Center
# Compounds with a hit are over-represented: about 3.5% of the library has one in this group of screens.
# MrgX1 allo act: human MrgX1 positive allosteric modulation, primary screen; MrgX1-HEK293, Fluo-4 calcium flux, FDSS; active compounds read high; B-score at 10 µM; actives 0.63% (n = 310,000); AID 588675;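 active = plate-corrected calcium response at least 3 library SD above typical, normal starting fluorescence, not activating the receptor alone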;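 note: compound read alongside a low EC10 to EC30 dose of BAM8-22 agonist; peak minus trough fluorescence over baseline measured at the second addition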
# Target sequence (Q96LB2 whole entry, looked up): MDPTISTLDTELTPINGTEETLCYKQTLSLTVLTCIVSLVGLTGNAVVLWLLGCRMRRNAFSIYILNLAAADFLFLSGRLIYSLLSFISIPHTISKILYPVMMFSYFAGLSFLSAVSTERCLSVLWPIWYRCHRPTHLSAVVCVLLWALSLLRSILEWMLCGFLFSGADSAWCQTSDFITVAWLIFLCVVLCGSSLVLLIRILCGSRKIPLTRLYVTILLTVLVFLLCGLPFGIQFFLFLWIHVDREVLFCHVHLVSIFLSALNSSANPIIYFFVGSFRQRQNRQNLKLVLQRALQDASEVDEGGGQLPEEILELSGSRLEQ
# RGS4 block: inhibitors of human RGS4. HEK293 M3R/RGS4 inducible, Fluo-4 calcium flux; active compounds read high; triggered by carbachol at its EC20. B-score at 10 µM. actives 0.45% (n = 310,000);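 active = B-score, a plate-corrected calcium signal, over three deviations above library mean, with baseline fluorescence within five deviations of library mean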;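 note: RGS4 expression induced by doxycycline in cells with stable M3 receptor; B-score is computed from the integrated fluorescence ratio over baseline after carbachol; higher B-score means a larger calcium signal and so more RGS4 inhibition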
# Target sequence (P49798 whole entry, looked up): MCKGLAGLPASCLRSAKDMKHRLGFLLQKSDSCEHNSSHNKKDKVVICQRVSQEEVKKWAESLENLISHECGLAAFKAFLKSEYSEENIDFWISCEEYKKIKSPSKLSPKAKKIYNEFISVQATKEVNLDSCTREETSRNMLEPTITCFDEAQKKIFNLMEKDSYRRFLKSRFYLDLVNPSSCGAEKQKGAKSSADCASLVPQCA
# RGS4 act: RGS4 potentiation or activation; HEK293 M3R/inducible RGS4, carbachol calcium flux Fluo4; active compounds read low; actives 0.92% (n = 310,000); B-score at 10 µM; AID 463111;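 active = B-score of the integrated calcium signal more than 4 SD below the library mean, with starting fluorescence not abnormally high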;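 note: negative B-score means reduced calcium response which marks RGS4 activation or potentiation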
#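 System: HEK293 FlpIn-TREx cells, stable M3R, doxycycline-inducible RGS4. Timing: overnight RGS4 induction, 30 min dye load 37 °C, 20 min compound RT. Also added: carbachol, ECmax concentration. Measured by: Fluo4 fluorescence kinetic imaging of calcium. Evaluation: integrated calcium ratio converted to B score.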
# MrgX1 agonist: human MrgX1 receptor agonism, primary screen. Q96LB2. MrgX1-HEK293 cells, Fluo-4 calcium fluorescence, agonist mode; active compounds read high. B-score at 10 µM. actives 0.44% (n = 310,000). AID 588627;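 active = calcium response B-score plate-corrected fluorescence ratio at least 3 library SD, with starting fluorescence B-score inside 5 SD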
#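 Test system: HEK293 cells stably expressing human MrgX1 receptor; amount: 15,000 cells per well; doses: compound delivered in addition one of three; times: overnight plating before 1 h dye loading; detection: Fluo-4 NW calcium-flux fluorescence, kinetic read; read-out basis: B-scored fluorescence response ratio; controls: positive and negative controls per plate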
# MrgX1 antag: blocks BAM8-22 activation of human MrgX1 receptor; MRGX1-HEK293 calcium flux, Fluo-4, BAM8-22 antagonism; active compounds read low; B-score at 10 µM; actives 1.3% (n = 310,000); Q96LB2;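 active = calcium-response B-score plate-corrected more than 3 library SD below zero, starting fluorescence within 5 deviations, no agonist response on first addition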;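 note: peak minus trough fluorescence over baseline after final BAM8-22 challenge near maximal dose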
# RGS4 activ val: RGS4 activation, validation assay | shares compounds with RGS4 act | HEK293 M3R/RGS4 inducible, carbachol calcium flux Fluo4 | inhibition, % at 10 µM | actives 89% (n = 1,100);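 active = inhibition above 3 SD of the buffer control wells, cut at about 41% in these data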;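 note: signal is the integrated peak-minus-minimum Fluo4 fluorescence over baseline ratio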
# RGS4 act ctr: counter-screen for RGS4 activators: effect in non-induced cells; shares compounds with RGS4 act; HEK293 M3R non-induced RGS4, Fluo4 calcium flux; after carbachol challenge at its EC90; inhibition, % at 10 µM; actives 82% (n = 1,100);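 active = inhibition exceeding 3 SD of buffer-only control wells, cut at about 26% in these data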;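 note: percent drop in integrated peak-minus-baseline over baseline Fluo4 ratio after carbachol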
# The depositor's hits bear a star; i = inactive; nt = no result shown; ! = a repeat was not active.
SMILES,MrgX1 allo act,RGS4 block,RGS4 act,MrgX1 agonist,MrgX1 antag,RGS4 activ val,RGS4 act ctr
CN1C(C(=O)NCc2cccc(C(F)(F)F)c2)CC2Cn3c(nc4cc5ccccc5cc43)C21 (stereo not given),i,i,i,i,i,nt,nt
COC(=O)c1ccc(OC)c(CSc2nnc(-c3ccc(C(C)(C)C)cc3)o2)c1,i,i,-7.9*,i,i,58*,84*
O=C(O)c1ccc2ccc3ccccc3c2c1,i,i,i,i,i,nt,nt
Cc1ccc(-c2c(C(=O)O)c3ccccc3[nH]c2=O)cc1,i,i,i,i,i,nt,nt
CC1CCC(C(C)C)C(OC(=O)Cn2c(-c3ccc(Br)cc3)[n+](C)c3ccccc32)C1 (stereo not given),i,i,-11*,i,-6*!,94*,81*
CN1/C(=C\C(=O)Nc2ccc(Cl)cc2)C(C)(C)c2ccccc21,i,i,-9.7*,i,i,92*,95*
COc1cccc(CN(CC(=O)NCc2ccccc2)C(=O)c2csnn2)c1,i,i,i,i,i,nt,nt
c1ccc(COc2ccc(OCCCCN3CCCC3)cc2)cc1,i,i,-8.8*,i,i,nt,nt
COc1ccccc1/C=C/CN1CCC(n2nccc2NC(=O)CCc2ccccc2)CC1,i,i,-8.2*,i,i,61*,84*
C[C@@H]1C2CC(C/C2=N\NC(=O)c2ccncc2)C1(C)C (stereo not given in full),i,i,i,i,i,nt,nt
Cc1ccc(C)c(OCC(=O)N2CCc3ccccc3C2)c1,i,i,-7.7*,i,i,56*,84*
COc1ccc(/C=C/C(=O)c2cc(Cl)cc(Cl)c2O)c(OC)c1,i,i,i,i,i,nt,nt
COc1ccccc1C(=O)NCC1CCN(c2ccc(S(=O)(=O)N3CCOCC3)cc2)CC1,i,i,-7.8*,i,i,93*,86*
COc1cccc(C(=O)c2c[nH]c(C(=O)NCCCN3CCOCC3)c2)c1,i,i,i,i,i,nt,nt
CCNCc1ccc(OCc2cccs2)c(OCC)c1,i,i,-8.9*,i,i,62*,0
CS(=O)(=O)c1ccc2nc(NC(=O)c3ccc(Cn4cc(Br)cn4)o3)sc2c1,i,i,-8.8*,i,i,63*,0
O=C(Nc1ccc(Cl)c(Cl)c1)c1cccnc1,i,i,i,i,i,nt,nt
OC(CNCc1ccc(Cl)cc1)(c1ccccc1)c1ccc(F)cc1 (stereo not given),i,i,-9.4*,i,i,94*,86*
COCCN(C(=O)c1ccc(OCC(C)C)cc1)c1c(N)n(Cc2ccccc2)c(=O)[nH]c1=O,i,i,i,i,i,nt,nt
Cc1ccc(/C=C/C(O)=C2/C(=O)N(C)C3(C)CC2c2ccccc2O3)cc1 (stereo not given),i,i,-8*,i,i,73*,84*
CCN1C(=O)CSC1=Nc1ccccc1Cl,i,i,i,i,i,nt,nt
CC(C)NC(=O)c1ccc2c(=O)n(C3CCCC3)c(=S)[nH]c2c1,i,i,i,i,i,nt,nt
C/C(=N\NC(=O)c1ccc(OC2CCCC2)cc1)c1ccc(O)cc1,i,i,i,i,i,nt,nt
COc1ccc(S(=O)(=O)N(C)C)cc1NC(=O)[C@H](Cc1ccccc1)N1C(=O)c2ccccc2C1=O,i,i,-9.4*,i,i,93*,58*
Cc1[nH]nc2c1C(c1ccc(F)cc1)C1=C(CC(C)(C)CC1=O)N2 (stereo not given),i,i,-9.7*,i,i,0,0
SMILES,MrgX1 allo act,RGS4 block,RGS4 act,MrgX1 agonist,MrgX1 antag,RGS4 activ val,RGS4 act ctr
CN1C(=O)c2ccc(NC(=S)NC(=O)C(C)(C)C)cc2C1=O,i,i,i,i,i,nt,nt
Cc1ccc(CNC(=O)CSc2nc3c(sc4ccccc43)c(=O)n2CCCN2CCCC2)cc1,i,i,-11*,i,i,94*,97*
COc1cc(C(O)P(=O)(OCC(C)C)c2ccc(N(C)C)cc2)cc(OC)c1OC (stereo not given),i,i,i,i,i,nt,nt
CCC(C)[C@H]1CN=C(N)N1CCc1cccc2ccccc12 (stereo not given in full),i,i,i,i,i,nt,nt
CCOC(=O)Oc1ccc2oc(C)c(C(=O)OCCOC)c2c1,i,i,i,i,i,nt,nt
C=CCn1c(C)cc(-c2csc(NC(=O)CCc3nc4ccccc4c(=O)[nH]3)n2)c1C,i,i,-8.4*,i,i,68*,0
O=C(NC(=S)Nc1ccc(CN2CCOCC2)cc1)c1ccc(-c2cccc(Cl)c2)o1,i,i,-9.9*,i,i,94*,91*
c1ccc(CC2CCN(C3=Nc4cccc5cccc3c45)CC2)cc1,i,i,-9.1*,i,-5.7*,94*,98*
COc1ccccc1NC(=O)N1CCCC1C(=O)NCCc1ccccc1 (stereo not given),i,i,i,i,i,nt,nt
COc1ccc(CNC(=O)CN(C)Cc2ccc(C(C)(C)C)cc2)cc1,i,i,i,i,i,nt,nt
O=C(CN1C(=O)c2ccc([N+](=O)[O-])cc2C1=O)NCCC1=CCCCC1,i,i,i,i,i,nt,nt
COc1ccc(CN2CCNC(=O)C2CC(=O)N(C)CCCN2CCOCC2)cc1C (stereo not given),i,i,i,i,i,nt,nt
CCOC(=O)N1CCC(NC(=O)c2cnn3c(C(F)(F)F)cc(-c4cccc(OC)c4)nc23)CC1,i,i,-8.4*,i,i,0,0
COc1ccc(N2C(=O)CSC2c2cccc(OC)c2OC)cc1 (stereo not given),i,i,-11*,i,i,86*,46*
COc1ccc(-c2noc(CN3CCCCC3c3nccn3C)n2)cc1 (stereo not given),i,i,-7.6*,i,i,66*,84*
CCC1Oc2ccccc2C(=O)N(CC(=O)c2ccc3c(c2)OCCO3)C1=O (stereo not given),i,i,-8.1*,i,i,72*,84*
C#CCOCCOCCOCCNc1nc(N2CCN(C(=O)CCCCCCCCCCNC(=O)[C@@H](CCC(=O)O)n3cc(CCCCCN)nn3)CC2)nc(N2CCN(C(=O)CCCCCCCCCCNC(=O)[C@H](CO)n3cc(CCCCCN)nn3)CC2)n1,i,nt,nt,i,i,nt,nt
COc1ccc2c(c1)C=C(CN1CCC(CO)(CCc3ccccc3)CC1)CO2,i,i,-8*,i,i,80*,84*
O=C(NC1CCCC1)c1cc2nc(-c3ccccc3)cc(-c3ccccc3)n2n1,i,i,-7.7*,i,i,82*,84*
COc1ccc(OC)c(-c2csc(NC(=O)c3ccc(F)cc3)n2)c1,i,i,-8.3*,i,i,82*,52*
COc1ccc(C(c2nnnn2Cc2cccs2)N2CCN(c3ccccc3F)CC2)cc1 (stereo not given),i,i,-7.6*,i,i,0,0
